Values after ≈ are worked out from the molar mass of the structure shown.
Key:
[1] = system: S. aureus RN450 (wild type, tetracycline susceptible); assay: Microdilution MIC, S. aureus wild type; format: cell-based; settings: Staphylococcus aureus, read-out: MIC, S. aureus wild type
[2] = system: S. aureus MRSA 5 (MRSA, ribosome protection, Tet M); assay: Microdilution MIC, S. aureus Tet M; format: cell-based; settings: Staphylococcus aureus, read-out: MIC, S. aureus Tet M
[3] = system: S. aureus RN4250 (tetracycline efflux, Tet K); assay: Microdilution MIC, S. aureus Tet K; format: cell-based; settings: Staphylococcus aureus, read-out: MIC, S. aureus Tet K
[4] = system: E. faecalis JH2-2 (wild type, tetracycline susceptible); assay: Microdilution MIC, E. faecalis wild type; format: cell-based; settings: Enterococcus faecalis, read-out: MIC, E. faecalis wild type
[5] = system: E. faecalis JH2-2(pAM211) (ribosome protection, Tet M); assay: Microdilution MIC, E. faecalis Tet M; format: cell-based; settings: Enterococcus faecalis, read-out: MIC, E. faecalis Tet M
[6] = system: E. faecalis JH2-2(pMV158) (tetracycline efflux, Tet L); assay: Microdilution MIC, E. faecalis Tet L; format: cell-based; settings: Enterococcus faecalis, read-out: MIC, E. faecalis Tet L
[7] = system: E. faecium 494 (Tet M plus Tet L); assay: Microdilution MIC, E. faecium Tet M + L; format: cell-based; settings: Enterococcus faecium, read-out: MIC, E. faecium Tet M + L
[8] = system: S. pneumoniae 157E (wild type, tetracycline susceptible); assay: Microdilution MIC, S. pneumoniae wild type; format: cell-based; settings: Streptococcus pneumoniae, read-out: MIC, S. pneumoniae wild type
[9] = system: S. pneumoniae ATCC 700905 (ribosome protection, Tet M); assay: Microdilution MIC, S. pneumoniae Tet M; format: cell-based; settings: Streptococcus pneumoniae, ATCC700905, read-out: MIC, S. pneumoniae Tet M
S. aureus MRSA 5 (Tet M) [10] = assay: Serum MIC, S. aureus MRSA 5; format: cell-based; settings: Staphylococcus aureus, read-out: S. aureus MRSA 5 (Tet M) serum MIC, None
S. aureus MRSA 5 (Tet M) [11] = assay: S. aureus MRSA 5 thigh wound infection model in mice; format: in vivo; settings: 24 h after single subcutaneous injection of 20 mg/kg
[12] = Pharmacokinetics in nonhuman primates; format: in vivo, Cynomolgus monkeys; settings: for AUC / Cmax / Tmax / half-life / bioavailability: cynomolgus monkey, plasma
In short: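 Cynomolgus monkeys were dosed intravenously (infusion ending at 0.25 h) or orally. Plasma was sampled predose and at 0.25, 0.5, 1, 3, 5, 7, 16 and 24 h. Protein was precipitated with acetonitrile containing 0.1% formic acid, then centrifuged. The supernatant was dried, reconstituted in methanol-water (1:1) and quantified by LC-MS/MS. PK parameters came from noncompartmental analysis.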

[13] = system: Gram-positive screening panel organisms (S. aureus, Enterococcus spp., S. pneumoniae); assay: MIC ranges over the Gram-positive screening panel; format: cell-based; settings: read-out: MIC range against resistant organisms

Structure (SMILES) | MIC [1] [µg/mL] | MIC [2] [µg/mL] | MIC [3] [µg/mL] | MIC [4] [µg/mL] | MIC [5] [µg/mL] | MIC [6] [µg/mL] | MIC [7] [µg/mL] | MIC [8] [µg/mL] | MIC [9] [µg/mL] | MIC (S. aureus MRSA 5 (Tet M) [10]) [µg/mL] | AUC ([12]; po, 5 mg/kg) [ng·h/mL] | Cmax ([12]; po, 5 mg/kg) [ng/mL] | Tmax ([12]; po, 5 mg/kg) [h] | bioavailability ([12]; po, 5 mg/kg) [%] | half-life ([12]; po, 5 mg/kg) [min] | AUC ([12]; iv, 5 mg/kg) [ng·h/mL] | Cmax ([12]; iv, 5 mg/kg) [ng/mL] | Tmax ([12]; iv, 5 mg/kg) [h] | half-life ([12]; iv, 5 mg/kg) [min] | reduction of colony count relative to untreated control animals (S. aureus MRSA 5 (Tet M) [11]) [log10] | also measured
CN(C)c1cc(CNCC(C)(C)C)c(O)c2c1C[C@H]1C[C@H]3[C@H](N(C)C)C(O)=C(C(N)=O)C(=O)[C@@]3(O)C(O)=C1C2=O [Compound 27, 9-neopentylaminomethylminocycline] | 0.25 (≈ 0.449 µM) | 0.25 (≈ 0.449 µM) | 0.25 (≈ 0.449 µM) | 0.25 (≈ 0.449 µM) | 0.5 (≈ 0.898 µM) | 0.5 (≈ 0.898 µM) | 0.5 | < 0.06 | < 0.06 | 0.25 (≈ 0.449 µM) | 5300 | 410 | 2.3 | 31 | 666 | – | – | – | – | 2.49 to 3.11 | tolerability after intravenous infusion ([12]; Cynomolgus monkeys): well tolerated; AUC ([12]; iv, 2.6 mg/kg): 9000 ng·h/mL; Cmax ([12]; iv, 2.6 mg/kg): 1880 ng/mL; Tmax ([12]; iv, 2.6 mg/kg): 0.2 h; half-life ([12]; iv, 2.6 mg/kg): 864 min; oral plasma exposure relative to tigecycline ([12]; oral administration, monkeys): 10 fold; MIC [13]: 0.06 to 0.5 µg/mL (≈ 0.108 to 0.898 µM)
CN[C@H](CC(C)C)C(=O)N[C@H]1C(=O)N[C@@H](CC(N)=O)C(=O)N[C@H]2C(=O)N[C@H]3C(=O)N[C@H](C(=O)N[C@H](C(=O)O)c4cc(O)cc(O)c4-c4cc3ccc4O)[C@H](O)c3ccc(c(Cl)c3)Oc3cc2cc(c3O[C@@H]2O[C@H](CO)[C@@H](O)[C@H](O)[C@H]2O[C@H]2C[C@](C)(N)[C@H](O)[C@H](C)O2)Oc2ccc(cc2Cl)[C@H]1O [Vancomycin] | 0.5 (≈ 0.345 µM) | 0.5 (≈ 0.345 µM) | 0.25 (≈ 0.173 µM) | 1 (≈ 0.69 µM) | 1 (≈ 0.69 µM) | 1 (≈ 0.69 µM) | > 64 | 0.25 (≈ 0.173 µM) | 0.25 (≈ 0.173 µM) | 0.5 (≈ 0.345 µM) | – | – | – | – | – | – | – | – | – | – | –

Second part, led by results:

MIC [1] [µg/mL] | MIC [2] [µg/mL] | MIC [3] [µg/mL] | MIC [4] [µg/mL] | MIC [5] [µg/mL] | MIC [6] [µg/mL] | MIC [7] [µg/mL] | MIC [8] [µg/mL] | MIC [9] [µg/mL] | MIC (S. aureus MRSA 5 (Tet M) [10]) [µg/mL] | AUC ([12]; po, 5 mg/kg) [ng·h/mL] | Cmax ([12]; po, 5 mg/kg) [ng/mL] | Tmax ([12]; po, 5 mg/kg) [h] | bioavailability ([12]; po, 5 mg/kg) [%] | half-life ([12]; po, 5 mg/kg) [min] | AUC ([12]; iv, 5 mg/kg) [ng·h/mL] | Cmax ([12]; iv, 5 mg/kg) [ng/mL] | Tmax ([12]; iv, 5 mg/kg) [h] | half-life ([12]; iv, 5 mg/kg) [min] | Structure (SMILES) | reduction of colony count relative to untreated control animals (S. aureus MRSA 5 (Tet M) [11]) [log10] | also measured
0.25 (≈ 0.546 µM) | 2 (≈ 4.37 µM) | 0.5 (≈ 1.09 µM) | 0.5 (≈ 1.09 µM) | 16 (≈ 35 µM) | 0.5 (≈ 1.09 µM) | 16 | < 0.06 | 8 (≈ 17.5 µM) | 2 (≈ 4.37 µM) | 22100 | 2200 | 3 | 80 | 420 | 27600 | 14800 | 0.1 | 624 | CN(C)c1ccc(O)c2c1C[C@H]1C[C@H]3[C@H](N(C)C)C(O)=C(C(N)=O)C(=O)[C@@]3(O)C(O)=C1C2=O [Minocycline, minocycline] | 0.98 | –
< 0.06 | 32 (≈ 72 µM) | > 64 | 0.25 (≈ 0.563 µM) | > 64 | 64 (≈ 144 µM) | > 64 | < 0.06 | 32 (≈ 72 µM) | – | – | – | – | – | – | – | – | – | – | CN(C)[C@@H]1C(O)=C(C(N)=O)C(=O)[C@@]2(O)C(O)=C3C(=O)c4c(O)cccc4[C@@](C)(O)[C@H]3C[C@@H]12 [Tetracycline, tetracycline] | – | –
0.25 (≈ 0.427 µM) | 0.25 (≈ 0.427 µM) | 0.5 (≈ 0.854 µM) | 0.5 (≈ 0.854 µM) | 0.5 (≈ 0.854 µM) | 0.5 (≈ 0.854 µM) | 0.5 | < 0.06 | < 0.06 | 0.25 (≈ 0.427 µM) | 500 | 40 | 4 | 3.1 | 204 | 16300 | 23200 | 0.2 | 654 | CN(C)c1cc(NC(=O)CNC(C)(C)C)c(O)c2c1C[C@H]1C[C@H]3[C@H](N(C)C)C(O)=C(C(N)=O)C(=O)[C@@]3(O)C(O)=C1C2=O [Tigecycline, tigecycline] | – | –

Reference: publication PMC4604364 (Antimicrobial Agents and Chemotherapy, 2015)
